# In ChEMBL document CHEMBL2203231, “Nitric oxide donor doxorubicins accumulate into Doxorubicin-resistant human colon cancer cells inducing cytotoxicity” (ACS Med Chem Lett, 2011):
# The source made the active and inactive calls. The calls are words filed in the database; no cut-off is given here.
# Legend:
# [1] = molecular target: T1, ATP-binding cassette sub-family C member 3 (Homo sapiens, UniProt O15438); experiment: Inhibition of MRP3-mediated drug resistance in doxorubicin-resistant human HT-29 cells assessed as increase in drug accumulation at 5 uM after 1 to 24 hrs by spectrofluorometric analysis; type: cell-based; conditions: ht-29, 5 µM
# Outline: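 Time course in HT29-dx cells with 5 μM drug over 1–24 h. Intracellular content was read by spectrofluorimetry of cell lysates.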
# [2] = molecular target: T1, ATP-binding cassette sub-family C member 3; experiment: Inhibition of MRP3-mediated drug resistance in doxorubicin-resistant human HT-29 cells assessed as increase in drug accumulation at 0.5 to 5 uM after 24 hrs by spectrofluorometric analysis; type: cell-based; conditions: ht-29, 24 h
# Outline: (§1)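 HT29-dx cells in RPMI 1640 were incubated for 24 h with 0.5, 1, 2.5, 5 or 25 μM drug, then lysed. Intracellular drug was measured spectrofluorimetrically (excitation 475 nm, emission 553 nm). Data are means ± SD (n = 3) versus untreated cells.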
# HT-29 [3] = experiment: Induction of nitrite production in doxorubicin-resistant human HT-29 cells at 5 uM after 1 to 24 hrs by Griess method; type: functional, cell-based
# Outline: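 In a time-course run, HT29-dx cells were exposed to 5 μM compound. Nitrite in the medium was measured by the Griess reaction at times between 1 and 24 h.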
# [4] = molecular target: T1, ATP-binding cassette sub-family C member 3; experiment: Inhibition of MRP3-mediated drug resistance in doxorubicin-resistant human HT-29 cells assessed as increase in drug accumulation at 25 uM after 24 hrs by spectrofluorometric analysis; type: cell-based; conditions: ht-29, 24 h; outline: as §1
# [5] = molecular target: T1, ATP-binding cassette sub-family C member 3; experiment: Inhibition of MRP3 in doxorubicin-resistant human HT-29 cells assessed as nitration of tyrosine residues at 5 uM after 24 hrs by Western blot analysis; type: cell-based; conditions: ht-29, 24 h
# Outline: (§2)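 HT29-dx cells were treated for 24 h with 5 μM compound and lysed. Whole lysate was immunoprecipitated with a polyclonal anti-nitrotyrosine antibody, then Western blotted with anti-P-gp or anti-MRP3 antibody. Total transporter levels were checked before immunoprecipitation, with GAPDH as loading control. Representative of three experiments.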
# HT-29 [6] = experiment: Induction of nitrite production in doxorubicin-resistant human HT-29 cells after 24 hrs by Griess method; type: functional, cell-based
# Outline: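 HT29-dx cell monolayers were incubated for 24 h with 0.5, 1, 2.5, 5 or 25 μM compound. Nitrite in the culture medium was quantified by the Griess reaction. Data are means ± SD (n = 3) versus untreated cells.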
# HT-29 [7] = experiment: Induction of nitrite production in doxorubicin-resistant human HT-29 cells at 5 uM by Griess method; type: functional, cell-based; conditions: TDE = time-dependent effect
# Outline: (§3)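 HT29-dx cells were incubated for 24 h with 5 μM compound, alone or with 100 μM PTIO or 10 μL/mL packed red blood cells as NO scavengers. Readouts were intracellular drug content, extracellular LDH activity and nitrite in the culture supernatant. Measured in duplicate, n = 3.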
# [8] = molecular target: T1, ATP-binding cassette sub-family C member 3; experiment: Inhibition of MRP3-mediated drug resistance in doxorubicin-resistant human HT-29 cells assessed as increase in doxorubicin accumulation after 24 hrs by spectrofluorometric analysis; type: cell-based; conditions: ht-29, 24 h
# [9] = molecular target: T1, ATP-binding cassette sub-family C member 3; experiment: Inhibition of MRP3-mediated drug resistance in doxorubicin-resistant human HT-29 cells assessed as increase in extracellular LDH level at 5 uM after 24 hrs by spectrofluorometric analysis; type: cell-based; conditions: ht-29, 24 h; outline: as §3
# [10] = molecular target: T1, ATP-binding cassette sub-family C member 3; experiment: Inhibition of MRP3-mediated drug resistance in doxorubicin-resistant human HT-29 cells assessed as increase in extracellular LDH level at 5 uM after 24 hrs by spectrofluorometric analysis in presence of nitric oxide scavenger PTIO and RBCs; type: cell-based; conditions: ht-29, 24 h; outline: as §3
# [11] = molecular target: T1, ATP-binding cassette sub-family C member 3; experiment: Inhibition of MRP3-mediated drug resistance in doxorubicin-resistant human HT-29 cells assessed as increase in doxorubicin accumulation at 5 uM after 24 hrs by spectrofluorometric analysis in presence of nitric oxide scavenger PTIO and RBCs; type: cell-based; conditions: ht-29, 24 h; outline: as §3
# HT-29 [12] = experiment: Inhibition of P-gp in doxorubicin-resistant human HT-29 cells assessed as nitration of tyrosine residues at 5 uM after 24 hrs by Western blot analysis; type: cell-based; outline: as §2
# [13] = molecular target: T1, ATP-binding cassette sub-family C member 3; experiment: Inhibition of MRP3-mediated drug resistance in doxorubicin-resistant human HT-29 cells assessed as increase in doxorubicin accumulation at 5 uM by spectrofluorometric analysis; type: cell-based; conditions: ht-29, 5 µM, TDE = time-dependent effect
# [14] = molecular target: T1, ATP-binding cassette sub-family C member 3; experiment: Inhibition of MRP3-mediated drug resistance in doxorubicin-resistant human HT-29 cells assessed as increase in doxorubicin accumulation at 5 umol/L incubated for 24 hrs followed by compound wash out measured 24 hrs post doxorubicin administration by spectrofluorometric analysis; type: cell-based; conditions: ht-29, 24 h, 5 µM
# [15] = molecular target: ATP-dependent translocase ABCB1 (Homo sapiens, UniProt P08183); experiment: Inhibition of P-gp in doxorubicin-resistant human HT-29 cells at 5 umol/L incubated for 24 hrs followed by compound wash out measured after 20 mins by Rhodamine 123 staining-based flow cytometry; type: cell-based; conditions: ht-29, 24 h, 5 µM
# [16] = molecular target: T1, ATP-binding cassette sub-family C member 3; experiment: Inhibition of MRP3-mediated drug resistance in doxorubicin-resistant human HT-29 cells assessed as increase in doxorubicin accumulation at 5 umol/L co-administered with doxorubicin after 24 hrs by spectrofluorometric analysis; type: cell-based; conditions: ht-29, 24 h, 5 µM
# T1 sequence (O15438 whole entry): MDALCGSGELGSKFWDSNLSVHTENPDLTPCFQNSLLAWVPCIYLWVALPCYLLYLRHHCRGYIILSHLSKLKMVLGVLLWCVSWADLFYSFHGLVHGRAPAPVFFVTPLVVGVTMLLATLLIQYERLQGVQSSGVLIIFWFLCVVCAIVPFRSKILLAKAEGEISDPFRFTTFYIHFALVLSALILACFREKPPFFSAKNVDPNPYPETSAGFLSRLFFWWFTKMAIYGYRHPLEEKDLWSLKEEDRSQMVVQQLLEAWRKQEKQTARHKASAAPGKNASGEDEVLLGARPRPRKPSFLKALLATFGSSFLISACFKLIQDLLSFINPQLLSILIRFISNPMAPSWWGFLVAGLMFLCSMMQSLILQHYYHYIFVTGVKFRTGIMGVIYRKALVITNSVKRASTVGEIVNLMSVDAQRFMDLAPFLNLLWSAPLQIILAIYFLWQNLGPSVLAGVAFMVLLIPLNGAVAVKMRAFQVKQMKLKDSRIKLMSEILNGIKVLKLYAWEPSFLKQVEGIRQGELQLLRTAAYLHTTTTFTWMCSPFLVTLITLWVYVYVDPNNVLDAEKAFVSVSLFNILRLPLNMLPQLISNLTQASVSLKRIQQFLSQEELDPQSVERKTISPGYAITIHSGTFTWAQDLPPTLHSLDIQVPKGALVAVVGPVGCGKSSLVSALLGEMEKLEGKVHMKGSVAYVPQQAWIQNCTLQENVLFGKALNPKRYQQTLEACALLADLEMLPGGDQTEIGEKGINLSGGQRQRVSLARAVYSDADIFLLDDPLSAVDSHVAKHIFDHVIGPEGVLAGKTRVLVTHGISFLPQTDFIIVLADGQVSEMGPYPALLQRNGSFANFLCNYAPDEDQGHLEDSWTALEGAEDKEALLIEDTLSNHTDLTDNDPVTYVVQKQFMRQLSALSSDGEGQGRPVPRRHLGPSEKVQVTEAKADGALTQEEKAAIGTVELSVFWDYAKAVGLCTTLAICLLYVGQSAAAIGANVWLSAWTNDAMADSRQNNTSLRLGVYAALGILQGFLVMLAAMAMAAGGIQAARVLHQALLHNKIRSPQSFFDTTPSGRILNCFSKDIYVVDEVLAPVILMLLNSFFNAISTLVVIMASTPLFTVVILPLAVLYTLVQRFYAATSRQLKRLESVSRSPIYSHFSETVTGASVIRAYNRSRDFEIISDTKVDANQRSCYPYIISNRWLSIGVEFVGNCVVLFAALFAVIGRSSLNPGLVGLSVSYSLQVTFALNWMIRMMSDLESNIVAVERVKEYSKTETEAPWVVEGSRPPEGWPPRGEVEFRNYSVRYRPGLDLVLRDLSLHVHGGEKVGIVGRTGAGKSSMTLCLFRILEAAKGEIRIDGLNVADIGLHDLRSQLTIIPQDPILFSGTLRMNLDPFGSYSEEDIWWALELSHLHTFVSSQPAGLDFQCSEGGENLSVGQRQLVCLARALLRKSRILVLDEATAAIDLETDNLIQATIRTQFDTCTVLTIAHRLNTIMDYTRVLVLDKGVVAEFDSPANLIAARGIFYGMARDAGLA
# Sequence of ATP-dependent translocase ABCB1 (P08183 whole entry): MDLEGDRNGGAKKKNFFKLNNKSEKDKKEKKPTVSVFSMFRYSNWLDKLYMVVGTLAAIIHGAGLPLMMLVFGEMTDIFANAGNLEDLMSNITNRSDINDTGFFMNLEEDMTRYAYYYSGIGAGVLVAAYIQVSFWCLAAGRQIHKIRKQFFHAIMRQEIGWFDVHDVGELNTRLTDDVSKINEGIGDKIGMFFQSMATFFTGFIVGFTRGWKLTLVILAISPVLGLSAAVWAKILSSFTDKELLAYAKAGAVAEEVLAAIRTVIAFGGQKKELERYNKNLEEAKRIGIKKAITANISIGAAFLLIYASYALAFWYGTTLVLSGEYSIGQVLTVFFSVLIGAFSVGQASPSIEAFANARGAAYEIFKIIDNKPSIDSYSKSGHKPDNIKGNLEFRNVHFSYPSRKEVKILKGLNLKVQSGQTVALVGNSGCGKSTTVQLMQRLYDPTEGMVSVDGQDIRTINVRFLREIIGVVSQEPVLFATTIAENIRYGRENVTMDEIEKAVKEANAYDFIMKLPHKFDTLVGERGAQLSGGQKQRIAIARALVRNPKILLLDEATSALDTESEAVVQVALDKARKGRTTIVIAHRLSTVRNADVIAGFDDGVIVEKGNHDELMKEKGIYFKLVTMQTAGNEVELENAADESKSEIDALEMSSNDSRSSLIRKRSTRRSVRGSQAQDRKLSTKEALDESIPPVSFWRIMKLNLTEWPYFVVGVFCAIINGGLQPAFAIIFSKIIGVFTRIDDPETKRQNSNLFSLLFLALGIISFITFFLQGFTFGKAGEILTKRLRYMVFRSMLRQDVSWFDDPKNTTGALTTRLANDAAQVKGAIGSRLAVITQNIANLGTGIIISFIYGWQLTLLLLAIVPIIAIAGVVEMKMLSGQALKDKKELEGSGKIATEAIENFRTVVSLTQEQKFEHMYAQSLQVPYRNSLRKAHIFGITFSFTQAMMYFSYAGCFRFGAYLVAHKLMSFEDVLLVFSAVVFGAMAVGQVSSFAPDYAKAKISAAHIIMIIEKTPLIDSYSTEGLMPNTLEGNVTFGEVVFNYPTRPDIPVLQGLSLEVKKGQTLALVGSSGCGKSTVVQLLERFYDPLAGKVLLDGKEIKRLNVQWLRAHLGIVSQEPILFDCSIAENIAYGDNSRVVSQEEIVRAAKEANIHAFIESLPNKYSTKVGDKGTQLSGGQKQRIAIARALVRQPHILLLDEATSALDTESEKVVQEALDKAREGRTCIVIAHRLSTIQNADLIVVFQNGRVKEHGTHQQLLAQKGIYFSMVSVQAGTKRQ
smiles,measurement,setting,value
COc1cccc2c1C(=O)c1c(O)c3c(c(O)c1C2=O)C[C@@](O)(C(=O)CO)C[C@@H]3O[C@H]1C[C@H](N)[C@H](O)[C@H](C)O1 [DOXORUBICIN],inhibition (INH),[1],Not Active
same,inhibition (INH),[2],Not Active
same,Activity,HT-29 [3],inactive
same,inhibition (INH),[4],Active
same,inhibition (INH),[5],Not Active
COc1cccc2c1C(=O)c1c(O)c3c(c(O)c1C2=O)C[C@@](O)(C(=O)COC(=O)c1ccc(CC(CO[N+](=O)[O-])O[N+](=O)[O-])cc1)C[C@@H]3O[C@H]1C[C@H](N)[C@H](O)[C@H](C)O1.Cl (stereo partly drawn),Activity,HT-29 [6],Dose-dependent effect
same,Activity,HT-29 [7],tde
same,inhibition (INH),[8],Dose-dependent effect
same,inhibition (INH),[9],Active
same,inhibition (INH),[10],Not Active
same,inhibition (INH),[11],Not Active
same,inhibition,HT-29 [12],inactive
same,inhibition (INH),[13],tde
same,inhibition (INH),[5],Active
COC(=O)CCOc1no[n+]([O-])c1S(=O)(=O)c1ccccc1,inhibition (INH),[14],Active
same,inhibition (INH),[9],Not Active
same,inhibition (INH),[15],Not Active
same,inhibition (INH),[16],Active
COc1cccc2c1C(=O)c1c(O)c3c(c(O)c1C2=O)C[C@@](O)(C(=O)COC(=O)CCOc1no[n+]([O-])c1S(=O)(=O)c1ccccc1)C[C@@H]3O[C@H]1C[C@H](N)[C@H](O)[C@H](C)O1.Cl,Activity,HT-29 [6],Dose-dependent effect
same,Activity,HT-29 [7],tde
same,inhibition (INH),[8],Dose-dependent effect
same,inhibition (INH),[9],Active
same,inhibition (INH),[10],Not Active
same,inhibition (INH),[11],Not Active
same,inhibition,HT-29 [12],inactive
same,inhibition (INH),[13],tde
same,inhibition (INH),[5],Active
O=C(O)CCOc1no[n+]([O-])c1S(=O)(=O)c1ccccc1,inhibition (INH),[14],Active
same,inhibition (INH),[9],Not Active
same,inhibition (INH),[15],Not Active
same,inhibition (INH),[16],Active
O=C(O)c1ccc(CC(CO[N+](=O)[O-])O[N+](=O)[O-])cc1 (stereo not drawn),inhibition (INH),[9],Not Active
COC(=O)c1ccc(CC(CO[N+](=O)[O-])O[N+](=O)[O-])cc1 (stereo not drawn),inhibition (INH),[9],Not Active
